The source made the active and inactive calls. The rule behind the calls is not given here.
What was measured:
RAW264.7 [1] = assay: Antiinflammatory activity against LPS-stimulated mouse RAW264.7 cells assessed as reduction of iNOS level at 10 uM after 16 hrs by DC protein assay; format: functional
Summary of the method: (§1)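 RAW264.7 cells activated with E. coli LPS (0.01 µg/mL) for 16 h with or without test compound. Cells washed in ice-cold PBS, lysed, and centrifuged at 20000g, 30 min, 4 °C. Supernatant protein measured by DC assay (Lowry-modified); equal protein loaded for SDS-PAGE, transferred to PVDF, blocked, and probed 180 min with anti-iNOS or anti-COX-2 (1:1000). Levels reported relative to LPS-only control.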

RAW264.7 [2] = assay: Antiinflammatory activity against LPS-stimulated mouse RAW264.7 cells assessed as reduction of COX2 level at 10 uM after 16 hrs by DC protein assay; format: functional; summary of the method: as §1

Q: What does the source list for `CC1(C)CC[C@@]2(C)C[C@@H]3CC(=O)C(CO)=C3[C@@H]12`?
A: Activity (RAW264.7 [1]): inactive; Activity (RAW264.7 [2]): inactive

Q: Which Activity (RAW264.7 [1]) does the source give for `C=C1[C@@H](OC(C)=O)C[C@H]2C[C@]3(C)CCC(C)(C)[C@@H]3[C@@]12OC(C)=O` here?
A: inactive

Q: What about the Activity (RAW264.7 [2]) of the same compound?
A: inactive

Q: `C=C1[C@@H](O)C[C@H]2C[C@]3(CO)CCC(C)(C)[C@@H]3[C@@]12O` was tested. Which Activity (RAW264.7 [1]) did it give?
A: inactive

Q: And the Activity (RAW264.7 [2])?
A: inactive

Q: For `C=C1[C@@H](O)C[C@H]2C[C@]3(C)CCC(C)(C)[C@@H]3[C@@]12O`, which Activity (RAW264.7 [1]) is on record?
A: 1.2

Q: And the Activity (RAW264.7 [2])?
A: 24.8

Q: How did the Activity (RAW264.7 [1]) turn out when `C=C1[C@@H](OC(C)=O)C[C@H]2C[C@]3(C)CCC(C)(C)[C@@H]3[C@@]12O` was run?
A: 54.4

Q: And the Activity (RAW264.7 [2])?
A: 62.9

Q: `C=C1[C@H]2[C@@H](C[C@@H]1O)C[C@]1(C)CCC(C)(C)[C@H]21` was tested. Which Activity (RAW264.7 [1]) did it give?
A: inactive

Q: What about the Activity (RAW264.7 [2]) of the same compound?
A: inactive

Q: What does the source list for `C=C1[C@H]2[C@@H](C[C@@H]1OC(C)=O)C[C@]1(C)CCC(C)(C)[C@H]21`?
A: Activity (RAW264.7 [1]): inactive; Activity (RAW264.7 [2]): inactive

Q: What does the source list for `C=C1[C@H]2[C@@H](C[C@@H]1O)C[C@]1(C)CC[C@](C)(CO)[C@H]21`?
A: Activity (RAW264.7 [1]): inactive; Activity (RAW264.7 [2]): inactive

Q: Which results are given for `C=C1C(=O)C[C@H]2C[C@]3(C)CCC(C)(C)[C@@H]3[C@@]12O`?
A: Activity (RAW264.7 [1]): 34.8; Activity (RAW264.7 [2]): inactive

From ChEMBL document CHEMBL1149849, “Capnellenes from the Formosan soft coral Capnella imbricata” (2008)
